# Data as given in ChEMBL document CHEMBL1275530, “Aspergillus fumigatus forms biofilms with reduced antifungal drug susceptibility on bronchial epithelial cells” (2008).
# *1 amine or outer side, *2 acyl side, *3 side chain or, on linkers, in order; H or OH if unused. Where a SMILES comes first, the peptide text is derived from it. Bridges are numbered along the chain shown (N, C = ends). [ ]: non-standard residue; d: D form. The star is where a group is joined. hTyr(3S-OH,4S-OH,3'-OSO3H) = N[C@H](C(=O)O)[C@H](O)[C@@H](O)c1ccc(O)c(OS(=O)(=O)O)c1; Orn(4R-OH,5R-OH) = O=C([C@H](C[C@@H](O)[C@@H](O)N[*:3])N[*:1])[*:2]; Pro(3S-OH,4S-Me) = C[C@H]1CN[C@H](C(=O)O)[C@H]1O; X1 = CCCCCOc1ccc(-c2cc(-c3ccc(C(=O)*)cc3)no2)cc1; Gln(3R-OH) = NC(=O)C[C@@H](O)[C@H](N)C(=O)O; Hyp = O=C(O)[C@@H]1C[C@@H](O)CN1
# Columns and labels:
# Assay type in all cases: functional
# Aspergillus fumigatus [1] = assay: Antifungal activity against Aspergillus fumigatus ATCC 9197 grown as planktonic cell on polystyrene after 48 hrs by broth microdilution method; details: ATCC 9197, 48 h
# In short: (§1)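 CLSI M38-A broth microdilution on planktonic conidia, with drugs added at once and end points read at 24 h and 48 h. Ranges in μg/ml: AMB 0.06 to 32; liposomal AMB, voriconazole, posaconazole, itraconazole, caspofungin and micafungin 0.03 to 16. Inoculum was the same as in the XTT assay. Three repeats.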
# Aspergillus fumigatus [2] = assay: Antifungal activity against Aspergillus fumigatus ATCC 9197 grown as biofilm on 16HBE cell after 24 to 48 hrs by XTT assay
# In short: (§2)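 Biofilm grown in PS 96-well plates on confluent 16HBE14o− (1) or CFBE41o− (2) cells on fibronectin/collagen coating. Conidia (10^6/ml) in MEM plus 10% FCS adhered 2 h at 37°C, 5% CO2. Drugs were added after 24–48 h of biofilm growth and incubated another 24 h and 48 h. Sessile MIC was read by XTT as 50% (MIC-2) or 90% (MIC-1) inhibition of metabolic activity versus drug-free control. CFU were also plated. Three repeats.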
# Aspergillus fumigatus [3] = assay: Antifungal activity against Aspergillus fumigatus ATCC 9197 grown as planktonic cell on CFBE41o cell after 48 hrs by broth microdilution method; details: ATCC 9197, 48 h; in short: as §1
# Aspergillus fumigatus [4] = assay: Antifungal activity against Aspergillus fumigatus ATCC 9197 grown as planktonic cell on 16HBE cell after 48 hrs by broth microdilution method; details: ATCC 9197, 48 h; in short: as §1
# Aspergillus fumigatus [5] = assay: Antifungal activity against Aspergillus fumigatus ATCC 9197 grown as biofilm on CFBE41o cell after 24 to 48 hrs by XTT assay; in short: as §2
# Aspergillus fumigatus [6] = assay: Antifungal activity against Aspergillus fumigatus ATCC 9197 grown as biofilm on polystyrene after 24 to 48 hrs by XTT assay
# In short: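 Biofilm was formed on polystyrene without epithelial cells, starting from 10^6 conidia/ml in MEM plus 10% FCS. Drugs were added after 24–48 h of biofilm growth. After a further 24 h and 48 h, XTT reduction gave MICs at 50% and 90% inhibition of metabolic activity relative to a drug-free control.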
smiles,measurement,setting,value
C[C@@H]1[C@H](O)[C@@H](C)/C=C/C=C/C=C/C=C/C=C/C=C/C=C/[C@H](O[C@@H]2O[C@H](C)[C@@H](O)[C@H](N)[C@@H]2O)C[C@@H]2O[C@](O)(C[C@@H](O)C[C@@H](O)[C@H](O)CC[C@@H](O)C[C@@H](O)CC(=O)O[C@H]1C)C[C@H](O)[C@H]2C(=O)O [AMPHOTERICIN B],MIC50,Aspergillus fumigatus [1],1 µg/mL
same,MIC90,Aspergillus fumigatus [1],1 µg/mL
same,MIC50,Aspergillus fumigatus [2],2 µg/mL
same,MIC90,Aspergillus fumigatus [2],4 µg/mL
same,MIC50,Aspergillus fumigatus [3],0.5 µg/mL
same,MIC90,Aspergillus fumigatus [3],1 µg/mL
same,MIC50,Aspergillus fumigatus [4],0.5 µg/mL
same,MIC90,Aspergillus fumigatus [4],1 µg/mL
same,MIC50,Aspergillus fumigatus [5],4 µg/mL
same,MIC90,Aspergillus fumigatus [5],8 µg/mL
same,MIC50,Aspergillus fumigatus [6],8 µg/mL
same,MIC90,Aspergillus fumigatus [6],16 µg/mL
CC[C@H](C)C[C@H](C)CCCCCCCCC(=O)N[C@H]1C[C@@H](O)[C@@H](NCCN)NC(=O)[C@@H]2[C@@H](O)CCN2C(=O)[C@H]([C@H](O)CCN)NC(=O)[C@H]([C@H](O)[C@@H](O)c2ccc(O)cc2)NC(=O)[C@@H]2C[C@@H](O)CN2C(=O)[C@H]([C@@H](C)O)NC1=O [CASPOFUNGIN],MIC50,Aspergillus fumigatus [2],> 8 µg/mL
same,MIC90,Aspergillus fumigatus [2],> 8 µg/mL
same,MIC50,Aspergillus fumigatus [3],0.5 µg/mL
same,MIC90,Aspergillus fumigatus [3],1 µg/mL
same,MIC50,Aspergillus fumigatus [4],0.5 µg/mL
same,MIC90,Aspergillus fumigatus [4],1 µg/mL
same,MIC50,Aspergillus fumigatus [5],> 8 µg/mL
same,MIC90,Aspergillus fumigatus [5],> 8 µg/mL
CCC(C)n1ncn(-c2ccc(N3CCN(c4ccc(OCC5COC(Cn6cncn6)(c6ccc(Cl)cc6Cl)O5)cc4)CC3)cc2)c1=O (stereo unspecified) [ITRACONAZOLE],MIC50,Aspergillus fumigatus [1],0.5 µg/mL
same,MIC90,Aspergillus fumigatus [1],1 µg/mL
same,MIC50,Aspergillus fumigatus [2],1 µg/mL
same,MIC90,Aspergillus fumigatus [2],1 µg/mL
same,MIC50,Aspergillus fumigatus [3],0.125 µg/mL
same,MIC90,Aspergillus fumigatus [3],0.25 µg/mL
same,MIC50,Aspergillus fumigatus [4],0.125 µg/mL
same,MIC90,Aspergillus fumigatus [4],0.25 µg/mL
same,MIC50,Aspergillus fumigatus [5],1 µg/mL
same,MIC90,Aspergillus fumigatus [5],2 µg/mL
same,MIC50,Aspergillus fumigatus [6],2 µg/mL
same,MIC90,Aspergillus fumigatus [6],4 µg/mL
"CCCCCOc1ccc(-c2cc(-c3ccc(C(=O)N[C@H]4C[C@@H](O)[C@@H](O)NC(=O)[C@@H]5[C@@H](O)[C@@H](C)CN5C(=O)[C@H]([C@H](O)CC(N)=O)NC(=O)[C@H]([C@H](O)[C@@H](O)c5ccc(O)c(OS(=O)(=O)O)c5)NC(=O)[C@@H]5C[C@@H](O)CN5C(=O)[C@H]([C@@H](C)O)NC4=O)cc3)no2)cc1 [MICAFUNGIN] (X1-[Orn(4R-OH,5R-OH)]T[Hyp][hTyr(3S-OH,4S-OH,3'-OSO3H)][Gln(3R-OH)][Pro(3S-OH,4S-Me)]; lactam 1-C)",MIC50,Aspergillus fumigatus [2],> 8 µg/mL
same,MIC90,Aspergillus fumigatus [2],> 8 µg/mL
same,MIC50,Aspergillus fumigatus [3],0.5 µg/mL
same,MIC90,Aspergillus fumigatus [3],1 µg/mL
same,MIC50,Aspergillus fumigatus [4],0.5 µg/mL
same,MIC90,Aspergillus fumigatus [4],1 µg/mL
same,MIC50,Aspergillus fumigatus [5],> 8 µg/mL
same,MIC90,Aspergillus fumigatus [5],> 8 µg/mL
CC[C@@H]([C@H](C)O)n1ncn(-c2ccc(N3CCN(c4ccc(OC[C@@H]5CO[C@@](Cn6cncn6)(c6ccc(F)cc6F)C5)cc4)CC3)cc2)c1=O [POSACONAZOLE],MIC50,Aspergillus fumigatus [2],1 µg/mL
same,MIC90,Aspergillus fumigatus [2],1 µg/mL
same,MIC50,Aspergillus fumigatus [3],0.125 µg/mL
same,MIC90,Aspergillus fumigatus [3],0.125 µg/mL
same,MIC50,Aspergillus fumigatus [4],0.125 µg/mL
same,MIC90,Aspergillus fumigatus [4],0.125 µg/mL
same,MIC50,Aspergillus fumigatus [5],1 µg/mL
same,MIC90,Aspergillus fumigatus [5],2 µg/mL
C[C@@H](c1ncncc1F)[C@](O)(Cn1cncn1)c1ccc(F)cc1F [VORICONAZOLE],MIC50,Aspergillus fumigatus [2],1 µg/mL
same,MIC90,Aspergillus fumigatus [2],1 µg/mL
same,MIC50,Aspergillus fumigatus [3],0.125 µg/mL
same,MIC90,Aspergillus fumigatus [3],0.125 µg/mL
same,MIC50,Aspergillus fumigatus [4],0.125 µg/mL
same,MIC90,Aspergillus fumigatus [4],0.125 µg/mL
same,MIC50,Aspergillus fumigatus [5],1 µg/mL
same,MIC90,Aspergillus fumigatus [5],2 µg/mL
